LEDGF integ inh: blockers of LEDGF/p75-dependent integrase strand transfer – biochemical, TR-FRET, high throughput, primary screen; inhibition, % at 3.7 µM; TR-FRET IN-LEDGF/p75 DNA integration, Eu/Cy5; HIV-1 integrase (with human LEDGF/p75); actives 0.64% (n = 370,000); AID 743269, 2014;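 active = inhibition above the screen-wide mean plus 3 SD, cut at about 13% in these data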;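 also: signal is the Cy5 over europium emission ratio at 671 and 618 nm; 0% = plate median of compound wells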
CASP6 VEID inh: human caspase-6 inhibitors, primary screen, biochemical, VEID-R110 fluorescence, single point, set 2. inhibition, % at 12.5 µM. actives 0.53% (n = 350,000). P55212. purified caspase-6, Z-VEID-R110 cleavage fluorescence. AID 686996, 2013;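 active = mean inhibition across replicates at least about 35%, with every replicate also reaching that limit, limit read from the data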;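 also: 0% = median of neutral control wells and 100% = no fluorescence left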
NSD2 inh: NSD2 histone methyltransferase inhibitors, primary screen, biochemical, AlphaScreen, single concentration, set 2; actives 0.54% (n = 310,000); NSD2 peptide methylation, 120 min; Histone-lysine N-methyltransferase NSD2 (Homo sapiens), O96028; inhibition, % at 12.5 µM; in the data active = inhibition above about 50%
TDP2 inh: human TDP2 enzyme inhibitors, primary screen, biochemical, epi absorbance, recombinant enzyme; AID 720702, 2013; actives 0.34% (n = 370,000); T5PNP hydrolysis, p-nitrophenol absorbance 415 nm; inhibition, % at 12.8 µM; Tyrosyl-DNA phosphodiesterase 2 (Homo sapiens), O95551;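 active = inhibition above the mean of all tested compounds plus 3 SD, set per campaign, cut at about 25% in these data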;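 also: 0% = DMSO with enzyme and 100% = buffer with substrate but no TDP2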
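System: recombinant human TDP2 / Amount: 120 nM TDP2 per well / Also added: 5 mM T5PNP chromogenic substrate / Doses: 12.8 µM single point, 1% DMSO / Incubation: 2 h at 37 °C / Detection: p-Nitrophenol epi absorbance / Evaluation: % inhibition relative to enzyme-containing and enzyme-free wells / Repeats: singlicate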
MBD2 DNA inh: inhibitors of MBD2 binding to methylated DNA, primary screen, biochemical, TR-FRET, DNA-binding domain, human; MBD2 binding to methylated oligonucleotide; inhibition, % at 4.4 µM; Methyl-CpG-binding domain protein 2 (Homo sapiens), Q9UBB5; AID 686964, 2013; actives 0.31% (n = 370,000); in the data active = inhibition above about 13%
UHRF1 MBD2 ctr: UHRF1 methylated DNA binding inhibitors, primary screen, counter-screen for MBD2 inhibitor project, biochemical, TR-FRET, human UHRF1, single concentration. UHRF1 binding to methylated oligo. actives 0.75% (n = 370,000). inhibition, % at 4.4 µM. E3 ubiquitin-protein ligase UHRF1 (Homo sapiens), Q96T88; in the data active = inhibition above about 21%;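 also: UHRF1 SRA domain binding a hemimethylated CpG hairpin DNA probe; 0% = median of test compound wells and 100% = reference inhibitor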
TDP2 inh conf: human TDP2 enzyme inhibitors, retest, confirmation, biochemical, epi absorbance, recombinant enzyme | absorbance read-out | actives 22% (n = 1,100) | inhibition, % at 12.8 µM | shares compounds with TDP2 inh; in the data active = inhibition above about 25%;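 also: 0% = vehicle with enzyme and 100% = no enzyme buffer only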
IN multimer up: HIV-1 IN multimer formation enhancers, counter-screen for LEDGF/p75 integration inhibitor project, biochemical, TR-FRET | shares compounds with LEDGF integ inh | actives 17% (n = 2,000) | AID 1053131, 2014 | activation, % at 7.7 µM | TR-FRET HIV-1 integrase multimerization; in the data active = activation above about 8.9%
TR-FRET interf: TR-FRET optical interference artefacts, confirmation, artefact control for LEDGF/p75-dependent integration inhibitor project, biochemical, HIV-1 IN multimerization; inhibition, % at 7.7 µM; 2,000 tested, under 10 active; shares compounds with LEDGF integ inh; AID 1053135, 2014; TR-FRET optical interference counterscreen;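 active = inhibition above the mean over all tested compounds plus 3 SD, which no compound reached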;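 also: 0% = integrase with antibodies and DMSO and 100% = antibodies without integrase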
LEDGF integ conf: inhibitors of HIV-1 IN-LEDGF/p75 DNA integration, confirmation, biochemical, TR-FRET. shares compounds with LEDGF integ inh. TR-FRET LEDGF/p75-dependent HIV-1 integration. inhibition, % at 3.7 µM. actives 36% (n = 2,000). AID 1053136, 2014; in the data active = inhibition above about 14%
* = called active by the depositor; nt = no result given. Rows were chosen to be rich in hits. Some 1.9% of all compounds tested hit in one or more screens of this group.

SMILES	LEDGF integ inh	CASP6 VEID inh	NSD2 inh	TDP2 inh	MBD2 DNA inh	UHRF1 MBD2 ctr	TDP2 inh conf	IN multimer up	TR-FRET interf	LEDGF integ conf
COc1cccc(-c2ccc(CC[C@H]3O[C@H]4CC[C@@H](CO)O[C@H]4C[C@@H]3NC(=O)c3cnccn3)cc2)c1	nt	-0.7	nt	nt	nt	nt	nt	nt	nt	nt
CCN1CCN(c2cc(C)c3cc(NC(=S)N4CCOCC4)ccc3n2)CC1	21.1*	-32.9	9.7	2.4	5.5	-1.5	nt	0.5	-2.5	-5.7
COc1cc(-c2cccs2)cc(=O)c2c(C)oc(C)c12	16.9*	27.2	23.8	-3.4	5.5	2.9	nt	0.8	-4.0	5.8
Oc1ccc(NCc2ccccc2OCc2ccccc2)cc1	14.2*	4.0	1.5	12.1	-10.3	-2.1	nt	15.0*	-53.6	24.2*
Cc1cccc(C)c1NC(=O)C1c2ccccc2OCC(=O)N1CC(F)(F)F (stereo not drawn)	2.2	-1.9	nt	6.2	2.9	1.9	nt	nt	nt	nt
O=C(C1CC1)N1CC(=O)N2[C@H](C1)[C@@H](c1ccc(C#CC3CCCC3)cc1)[C@@H]2CO	nt	1.8	nt	nt	nt	nt	nt	nt	nt	nt
Cc1ccc(S(=O)(=O)Nc2ccc3c(c2)CC(=O)N([C@H](C)CO)C[C@H](C)[C@@H](CN(C)S(=O)(=O)c2cn(C)cn2)O3)cc1	nt	-2.5	nt	nt	nt	nt	nt	nt	nt	nt
Oc1cccc(/C=N/N=C/c2cccc(O)c2O)c1O	26.9*	2.3	8.5	-0.3	2.1	1.7	nt	6.8	-24.1	73.3*
Cc1nn(-c2ccccc2)c2c1C(c1ccccc1)C(C#N)=C(N)O2 (stereo not drawn)	8.3	nt	0.0	40.4*	-8.7	4.8	11.4	nt	nt	nt
NC(=O)c1ncn([C@@H]2O[C@H](CNCc3ccccc3OCc3ccc(Cl)cc3Cl)[C@@H](O)[C@H]2O)n1	0.3	-1.2	nt	8.7	-6.0	-4.4	nt	nt	nt	nt
COCC(=O)N(C)C[C@H]1Oc2ncc(Br)cc2C(=O)N([C@H](C)CO)C[C@@H]1C	nt	1.7	nt	nt	nt	nt	nt	nt	nt	nt
COc1ccccc1NC(=O)N1CC(=O)N2[C@@H](CO)[C@@H](c3ccc(C#Cc4ccccc4)cc3)[C@@H]2C1	nt	-1.8	nt	nt	nt	nt	nt	nt	nt	nt
Nn1cnnc1N/N=C/c1cccc(Cl)c1Cl	56.0*	-2.7	-1.4	75.1*	2.3	7.2	-3.4	0.8	-3.1	-2.2
Cc1ccc(/C([O-])=C(/C(=S)NCc2ccccc2)[n+]2cccc(CO)c2)cc1[N+](=O)[O-]	4.6	-4.3	1.8	25.9*	-6.7	-1.9	1.4	nt	nt	nt
Clc1cccc(Cc2c(C3CCCCC3)nc3ccc(Cl)cn23)c1	-2.5	2.5	nt	2.7	-0.1	9.1	nt	nt	nt	nt
COCC(=O)Nc1ccc2c(c1)[C@@H]1C[C@@H](CC(=O)NCc3ccc(OC)cc3)O[C@@H](CO)[C@@H]1O2	nt	14.6	nt	nt	nt	nt	nt	nt	nt	nt
CC(C)C(=O)Nc1nnc(SCC(=O)NC2CCCC2)s1	0.0	-2.7	-5.4	33.1*	3.6	92.5*	-2.8	nt	nt	nt
Clc1ccccc1OCCn1nnc2ccccc21	29.0*	-1.2	-3.1	1.4	-3.6	-0.8	nt	0.2	-1.0	-1.7

Screening data as filed in PubChem BioAssay.
